According to ChEMBL document CHEMBL4513216, “Probing the Open Global Health Chemical Diversity Library for Multistage-Active Starting Points for Next-Generation Antimalarials” (ACS Infect Dis, 2020):

Experiment: Toxicity liver stage against HepG2, at 10uM
Format: cell-based
Parameters: test concentration 10 uM, cell line HepG2-A16-CD81EGFP
Details: human, HepG2-A16-CD81EGFP cells; read-out: INHIBITION
In short: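 Uninfected HepG2-A16-CD81EGFP cells, 3 × 10^3 per well, 1536-well, plated on prespotted compound at 10 μM final, parasite-free screening media added to match infected plates; puromycin 10 μM positive, DMSO 0.5% negative; run in parallel with 48 h PbLuc assay at 37 °C, 5% CO2; viability by CellTiter-Glo luminescence, normalized to controls.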

Row | SMILES | cytotoxicity at 10 µM [%]
1 | CC(C)(C)CN1Cc2cc3c(cc2NCCC1=O)OCO3 | -84.3
2 | COC(=O)COn1c(OC)nc2ccccc2c1=O | -4.73
3 | O=C1CSC(c2ccncc2)c2c(n(C3CCOCC3)[nH]c2=O)N1 (stereo unspecified) | -19.4
4 | CCOC(=O)NCCC(O)c1ccoc1 (stereo unspecified) | -10.5
5 | CC(C)Nc1ccc2c(c1)C1(CCOCC1)C(=O)N2c1ccsc1 | 11
6 | CCN1CCOCC2(CCCN(c3nncs3)C2)C1 (stereo unspecified) | 8.28
7 | CCc1ccc(C(=O)N2CCCn3nnc(Cn4cccn4)c3C2)cc1 | 7.8
8 | N#Cc1cccc(CN2CCC3(CC(C(=O)NCC4CC4)=NO3)C2)c1 (stereo unspecified) | 8.73
9 | CC(=O)N1CC[C@@H]2O[C@@H](COCC(=O)N3CCCC3)CC[C@@H]21 | -7.73
10 | COc1ncccc1C(=O)N1CC[C@H]2C[C@H](c3ccncn3)O[C@@H]2C1 | 9.4
11 | CC(C)COc1ccc(C2SCC(=O)Nc3c2c(=O)[nH]n3C(C)C)cc1 (stereo unspecified) | 8.74
12 | COC(=O)C1CCN(C(=O)c2nnc3ccc(Cl)cc3n2)CC1 | 12.3
13 | COCCNC(=O)c1cc(C(C)C)nc(N2CCCCC2)n1 | 9.04
14 | CC(C)c1cc(C(=O)NCCCN(C)C)nc(N2CCCC2)n1 | 8.49
15 | Cc1ccccc1OC1CCN(CC(=O)Nc2c(C)nn(C)c2C)CC1 | 0.919
16 | COCC(=O)N[C@@H]1CN(Cc2ccc3c(c2)OCCO3)C[C@H]1O | -27.1
17 | Cc1ccc(C(=O)N2Cc3ccccc3OC3(CCOCC3)C2)cn1 | -25.8
18 | Cc1nc2ccccn2c1CC(=O)N[C@@H]1CC[C@@H](N2CCOCC2)[C@@H]1O | -1.68
19 | Cc1nc(C2CCCN2C(=O)COc2ccccc2)ncc1C(N)=O (stereo unspecified) | -19.1
20 | Cc1cc(CCC(N)=O)cc(C2CCCN2Cc2cnc(C)nc2)n1 (stereo unspecified) | -26.1
21 | COc1ccccc1CN1CCC(c2nn(CCN)c3nccnc23)C1 (stereo unspecified) | -32.7

Row | SMILES | cytotoxicity at 10 µM [%]
22 | COc1ccc(CN(C)[C@@H]2CN(C(=O)c3cccnc3)C[C@H]2O)cc1 | 10.9
23 | COc1cccc(SCCCn2cnc3c(N)ncnc32)c1 | 11.7
24 | Cn1c(C2CC2)nc2c1CCN(CC(=O)NC1CCCCNC1=O)C2 (stereo unspecified) | 3.73
25 | CCC(c1ccccc1)N1CCN(CCO)CC1 (stereo unspecified) | -1.19
26 | COC(=O)CC1CN(Cc2ccn(-c3ccc(F)cc3)n2)CCO1 (stereo unspecified) | -7.83
27 | COC(=O)C(C)N(Cc1cc(C)on1)C1CC1 (stereo unspecified) | 0.91
28 | CN(CCCNC(=O)c1ccccc1F)CC(F)(F)F | -9.25
29 | CN(Cc1cnn(C)c1)S(=O)(=O)N1CCCC1c1ccco1 (stereo unspecified) | -5.78
30 | Cc1cc(NC(=O)N(CCC#N)CCCN(C)C)ccc1F | -57.7
31 | CC(C)n1cc(CN2CCCN(C(=O)c3ccc[nH]3)CC2)cn1 | 3.59
32 | O=C(NCCc1cccc(F)c1)c1nc2c(s1)CCCN2C(=O)C1CC1 | -91.4
33 | COC[C@@H]1CCC[C@@]12CN(C(=O)N1CCCC1)CCO2 | -101
34 | c1cc(CN2CC[C@H]3O[C@@H](COCC4CCOCC4)CC[C@H]32)ccn1 | -69.8
35 | COc1cc(-c2cnnc(NCCSC)n2)cc(OC)c1OC | 3.98
36 | COc1ncccc1-c1cc(C(N)=O)ccn1 | 7.81
37 | COC(=O)[C@@H]1CCCN1C(=O)c1cn(C/C=C/c2ccccc2)nn1 | 3.61
38 | O=C1NC2(CCN(CCc3ccccc3)CC2)CC1c1ccccc1 (stereo unspecified) | -48.6
39 | O=C(Nc1ccccc1N1CCOC1=O)N1CCSCC1 | 3.15
40 | COCCN1CCN(Cc2ccc(Cl)cc2)[C@H]2CS(=O)(=O)C[C@H]21 | -4.01
41 | CN(C)Cc1ccccc1CN(C)c1ncnc2[nH]ccc12 | 8.11
42 | CC(C)N1CCC(CC(=O)NC(C(=O)O)c2cc(F)ccc2F)CC1 (stereo unspecified) | 1.18

Row | SMILES | cytotoxicity at 10 µM [%]
43 | CC(=O)c1cc(CN2C[C@@H](NS(=O)(=O)N(C)C)[C@H](C(C)C)C2)cs1 | -7.79
44 | OCC1(O)CCCN(Cc2ccccc2OCCc2ccccc2)CC1 (stereo unspecified) | -45.4
45 | CCC(=O)c1ccc(OCC(=O)NCC2CC(CC)=NO2)cc1 (stereo unspecified) | -41.7
46 | CCNC(=O)C1CCN(c2cc(CC)nc3ccnn23)C1 (stereo unspecified) | -8.24
47 | O=C(CCCc1cn[nH]c1)N1C[C@@H](CN2CCCCCC2)[C@@H](CO)C1 | 1.52
48 | COCCCC1CCCCN1C(=O)c1ccc(SCCO)cc1 (stereo unspecified) | -50
49 | CC(C1CCN(Cc2c(Cl)cncc2Cl)CC1)N1CCOCC1 (stereo unspecified) | -8.68
50 | COc1cccc(Cl)c1C(C(=O)O)N(C)Cc1nnc(C)o1 (stereo unspecified) | -23.4
51 | OC(CNc1nc(C2CCCC2)nc2c1CCNCC2)C(F)(F)F (stereo unspecified) | -4.78
52 | CC(C)c1nccc(CN2CCC(c3nc4ccccc4n3C)CC2)n1 | 7.23
53 | CCc1nnc(CNC(=O)CCN2CCN(c3cccc(C)c3)CC2)s1 | -1.82
54 | CC(COc1ccccc1)NS(C)(=O)=O (stereo unspecified) | -4.05
55 | CN(C)CCN1CC(C(=O)N(C)Cc2cc3cc(F)ccc3[nH]2)CC1=O (stereo unspecified) | -1.03
56 | Cc1ccc(NC(=O)CNC(C)Cc2ccsc2)cc1F (stereo unspecified) | 9.17
57 | CSCCNC(=O)c1ccc(OC2CCN(CC(C)(C)C)CC2)c(Cl)c1 | -10.9
58 | O=C1CN(c2ccc(CNC(=O)NCCO)cc2)CCN1 | -2.38
59 | CCn1cc(CN2CCCN(C(=O)CCn3cc(C)cn3)CC2)cn1 | -2.11
60 | Cc1ccc(C(=O)NCC(O)c2cccc(F)c2)c(=O)[nH]1 (stereo unspecified) | -2.83
61 | Cc1ccc(C)c(S(=O)(=O)NC(=O)c2ccc(C)[nH]c2=O)c1 | -1.07
62 | CCn1ccnc1CN1CCN(CCOc2ccc(C#N)cc2)CC1 | -3.75
63 | CCc1cnc(CN(C)C2CCN(CC(=O)Nc3nccs3)C2)o1 (stereo unspecified) | -18.7

Row | SMILES | cytotoxicity at 10 µM [%]
64 | CN(C(=O)Cc1ccccc1F)C1CCN(c2ccccn2)CC1 | -0.644
65 | Cn1cnc2c1CCN(CCS(=O)(=O)c1ccc(Cl)cc1)C2 | -6.67
66 | CC(C)c1cc(NC(=O)CN2CCCC2c2noc(C(C)C)n2)on1 (stereo unspecified) | -3.84
67 | O=C(Cc1ccccc1F)N1CCN(Cc2noc(C3CC3)n2)CC1 | -2.21
68 | COc1ccc(COCC(O)CNC(=O)c2ccc(C)c(F)c2)cc1 (stereo unspecified) | -0.584
69 | CC(C)CN(C)c1ccc(C(=O)N2CCCC2c2cnn(C)c2)cn1 (stereo unspecified) | -6.95
70 | CC(NC(=O)NCCCO)c1ccc2c(c1)OCCO2 (stereo unspecified) | -2.92
71 | CN(C(=O)CN1CCOC(Cn2cccn2)C1)c1nccs1 (stereo unspecified) | -14.2
72 | O=C(N[C@@H]1CN[C@H]2CCCO[C@H]21)c1cnccn1 | 6.38
73 | CCOc1cc2c(cc1CNC(Cc1cccs1)c1nccs1)OCO2 (stereo unspecified) | 7.15
74 | Fc1ccccc1Cn1c(C2CCNCC2)cc2cccnc21 | 1.25
75 | Cc1nc2sccn2c1CNC1(c2ccccc2F)CCCC1 | 11.3
76 | CCc1ccc(CN(CCCn2ccnc2)Cc2ccc(C)s2)o1 | 3.86
77 | CC1Cc2cc(-c3cncn3CC(=O)NC(C)(C)C)ccc2N1C (stereo unspecified) | -40.5
78 | Cc1cnc(N2CCC[C@@H]3CN(CC(=O)N(C)C)C[C@@H]32)nc1 | 11.4
79 | CS(=O)(=O)N[C@@H]1CCN(Cc2cccnc2)[C@H]1Cc1ccccc1 | -74.5
80 | COc1ccc(CN2CCC3(CC2)CCN(CC2CC2)C3=O)cc1 | 8.18
81 | CCC(CC)NC(=O)c1ncn2c1CN(CC)S(=O)(=O)c1ccccc1-2 | -85.1
